Data reported in ChEMBL document CHEMBL1142386, “Synthesis and structure-activity relationship studies in peripheral benzodiazepine receptor ligands related to alpidem” (Bioorg Med Chem, 2008).

Biological target: Translocator protein (Rattus norvegicus, UniProt P16257)
Test: Displacement of [3H]PK115 from peripheral benzodiazepine receptor in Sprague-Dawley rat cortical membrane
In short: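 Male Sprague–Dawley rats, 200–250 g; cerebral cortex homogenized in ice-cold PBS pH 7.4, washed twice by centrifugation at 40,000g. Filtration on PEI-presoaked GF/B filters, scintillation counting. IC50 from 6–10 concentrations in triplicate; mean ± SEM of three determinations.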

Sequence of Translocator protein (P16257 whole entry, looked up): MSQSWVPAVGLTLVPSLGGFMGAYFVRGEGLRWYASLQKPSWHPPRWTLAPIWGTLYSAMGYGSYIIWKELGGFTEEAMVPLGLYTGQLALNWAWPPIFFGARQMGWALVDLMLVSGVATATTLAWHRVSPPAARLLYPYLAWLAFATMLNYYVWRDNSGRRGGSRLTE

SMILES | IC50 [µM]
CN(C(=O)/C=C1\c2nc3ccccc3cc2C(=O)N1c1ccc(Cl)cc1)c1ccc(Cl)cc1 | 0.00062
COc1ccc(N(C)C(=O)/C=C2\c3nc4ccccc4cc3C(=O)N2c2ccc(Cl)cc2)cc1 | 0.0009
COc1ccc(NC(=O)/C=C2\c3nc4ccccc4cc3C(=O)N2c2ccc(Cl)cc2)cc1 | 0.076
COc1ccc(N(C)C/C=C2\c3nc4ccccc4cc3C(=O)N2c2ccc(Cl)cc2)cc1 | 2.36
COc1ccc(N(C)C(=O)/C=C2\c3nc4ccccc4cc3C(=O)N2c2ccccc2)cc1 | 0.012
C#CCN(C)C(=O)/C=C1\c2nc3ccccc3cc2C(=O)N1c1ccc(Cl)cc1 | 0.32
CN(C(=O)/C=C1\c2nc3ccccc3cc2C(=O)N1c1ccc(Cl)cc1)c1ccc(O)cc1 | 0.074

Further lines, results first:

IC50 [µM] | SMILES
0.026 | CN(Cc1ccccc1)C(=O)/C=C1\c2nc3ccccc3cc2C(=O)N1c1ccc(Cl)cc1
0.01 | CN(C(=O)/C=C1\c2nc3ccccc3cc2C(=O)N1c1ccccc1)c1ccc(Cl)cc1
0.044 | CN(C(=O)/C=C1\c2nc3ccccc3cc2C(=O)N1c1ccc(Cl)cc1)c1ccccc1
0.015 | CCN(Cc1ccccc1)C(=O)/C=C1\c2nc3ccccc3cc2C(=O)N1c1ccc(Cl)cc1
